Results on 36 sequences are retold here after the EternaBench riboswitch data.

In this series the test system is MS2 coat protein. Kind of series: apparent Kd, MS2 coat protein; higher = weaker binding; RNA-MaP array; FMN 200 µM where present. Put shortly: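 Stalled E. coli RNA polymerase transcribed the designs on Illumina sequencing-chip clusters. SNAP-549-labelled MS2 coat protein was titrated from 0.7 or 1.5 nM, doubling to 3 µM, without and then with constant ligand, in 100 mM Tris-HCl pH 7.5, 80 mM KCl, 4 mM MgCl2, BSA, DTT, yeast tRNA and Tween-20. Per-cluster binding curves were fitted to green signal normalised to red-channel RNA signal and control-cluster median Fmax. The apparent Kd is the median of the filtered fits.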

Where [1] appears, read: designed as: OFF switch for flavin mononucleotide, no ligand.
[2] abbreviates: ligand present: flavin mononucleotide, designed as: OFF switch for flavin mononucleotide.
[3] abbreviates: designed as: ON switch for flavin mononucleotide, no ligand.
Where [4] appears, read: ligand present: flavin mononucleotide, designed as: ON switch for flavin mononucleotide.

As to “AUCCAGCGAGGAUAUACAUAGAUUUUUUCGUUUUGUCUCGAACAUGAGGAUCACCCAUGUAGAAGGUGCUUCAC”, the apparent Kd (in general, a dissociation constant that holds for the conditions of the assay) by setting is: under setting [1], 82.5 nM; under setting [2], 81 nM.

As for “CAGAAGUCAGGAUAUGCAUGGCGGGACUUGCGUCGUGGCGUGCAGAAGGGACAUGAGGAUCACCCAUGUAAAGG”, the “apparent Kd” value is 174 nM under setting [1] and 300 nM under setting [2].

With “AUACUCAUGUAAGGAUAUGCAGCCGUUUCGGCUGCAGAAGGUACUAUAAUACAUGAGGAUCACCCAUGUCUCUCGCAUUGCGAG”, the “apparent Kd” value was found to be 131 nM under setting [3] and 178 nM under setting [4].

Take “GCUUCCGCAUGAGGAUAUUGUUAAGGGACGGGACCUCAUGACCCACAUGAGGAUCACCCAUGUGGCGAGAAGGCGUGUAGAGCG”: the “apparent Kd” value reads like this: under setting [1], 10.1 nM; under setting [2], 32.7 nM.

In the case of “UAUUAUUUGGAGAAGGACAUGAGGAUCACCCAUGUCGCCGGGCCCGGGAAACCGGGCCCGGCCAUGUAGGAUAUCCGGGUGGUA”, the “apparent Kd” value under setting [1] stood at 12.7 nM and the “apparent Kd” value under setting [2] was found to be 13.6 nM.

Regarding “UAAAAGUUAGGAUAUACAUGAGGAUCACCCAUGUCGCGGAACCGCGGCGAUUACUCCUGUAGAAGGAACAUCGU”, the “apparent Kd” value reads like this: under setting [1], 165 nM; under setting [2], 291 nM.

For the sequence “CUGUACAUAGGAUAUAGUUGUUUUUACAUGAGGAUCACCCAUGUUACUCCUCUCUCUCUUCUAGAAGGAUGUUUUU”, the “apparent Kd” value was determined as 79.8 nM under setting [1] and 58.4 nM under setting [2].

Take “GGAUAUAACGUAGGAUAUCUGAGAAAUAGAUGAAGAGAAGGACGACAUGAGGAUCACCCAUGUGAUCUAUCAAUAUUAUACAUG”: the “apparent Kd” value is, setting by setting: under setting [1], 452 nM; under setting [2], 749 nM.

As for “AUACAUGAGGAUCACCCAUGUUACUGGGUCUUAAUAGAACGUAGAAGGAUGAUAUUAUAAAUAACAUAGGAUAUACAAUAUUGU”, the “apparent Kd” value by setting is: under setting [1], 132 nM; under setting [2], 64.2 nM.

On to “UUUAUAAAGAUAGGAUAUAGUAUAAUAAUUUAAUUAGAAGGAUCACACAUGAGGAUCACCCAUGUAUGAGGAUCACCCAUGUAU”, for which the “apparent Kd” value reads like this: under setting [1], 20.4 nM; under setting [2], 21.1 nM.

Turning to “AUGCUAGUGUGAGGAUAUACAUGAGGAUCACCCAUGUGUCCGAAGUACCGGACAUGAGGUACGUCGUAGAAGGUACAUUAGCAU”, the “apparent Kd” value is, setting by setting: under setting [1], 21 nM; under setting [2], 102 nM.

Turning to “UCAUUGUAAGGAUAUAAAAGCUCGCGGAAUUGCACGGGUUGUUAGAAGGUACAUGAGGAUCACCCAUGUUCCUA”, the “apparent Kd” value runs as follows: under setting [1], 17.1 nM; under setting [2], 22.1 nM.

Take “GGAAAUCAUGUAGGAUAUGCAUGGCGAAGCUACGCAGAAGGACAUGAGGAUCACCCAUGUUCUGGCUACCGGAUACGGUGGCAA”: the “apparent Kd” value under setting [1] stood at 20.7 nM and the “apparent Kd” value under setting [2] was 94.3 nM.

Regarding “UUGGAGGUCGUAGGAUAUGUAGGAUAUUCCUACAUGAGGAUCACCCAUGUUGACAUGGAAGAAGGACAGAAGGACGAUGUCCAU”, the “apparent Kd” value was 367 nM under setting [3] and 6.26 nM under setting [4].

In the case of “GGUACCUUUACAGGAUAUGCUAGCCUUUGGUUAGCAGAAGGGUGAUACAUGAGGAUCACCCAUGUGGUGCCAGGGCGUGAGCCC”, the “apparent Kd” value reads like this: under setting [3], 79.2 nM; under setting [4], 447 nM.

As to “AUCAGAUCUCGACUGUCCAACAUGAGGAUCACCCAUGUCAGAAGAAGGGACUAUUAACUAAUCUGUCAGGAUAUUUUGACGCGG”, the “apparent Kd” value turned out to be 10.6 nM under setting [1] and 49.7 nM under setting [2].

For the sequence “UGCAGCGUGCACAUGAGGAUCACCCAUGUGCCAGUGAACGCACAGGAUAUGCAAUCGUACGGCUAGCAGAAGGGUGGGUCUCAC”, the “apparent Kd” value is 7.65 nM under setting [3] and 6.45 nM under setting [4].

“CUUUUGUGAGGAUAUCAGUAGUAAAAAAAUAAAAUUACUACUGAGAAGGCACAUGAGGAUCACCCAUGUGCCUC”: the “apparent Kd” value by setting is: under setting [1], 13.9 nM; under setting [2], 12.9 nM.

With “GGAUACGACAGAGGAUAUACGUGCUAGAGAUACUAGCAAAAUUUCCUCACAUGAGGAUCACCCAUGUAGAAGGCUGUCCUAUCG”, the “apparent Kd” value worked out at 16.2 nM under setting [1] and 337 nM under setting [2].

As to “UCGCUGCGAGGAUAUACAUGAGGAUCACCCAUGUGCGGGUCCGGGUCUUCGUCCAUUGGUAGAAGGCGCAGUGA”, the “apparent Kd” value amounted to 45.3 nM under setting [1] and 554 nM under setting [2].

Regarding “GGGAGACAUGAGGAUCACCCAUGUGAAAACGUGGCAGGAUAUCGAUGGAAACCAUACUGUCGAGAAGGGCCUUGUC”, the “apparent Kd” value reads like this: under setting [3], 56.7 nM; under setting [4], 35.6 nM.

For the sequence “AUGUAGUACGUAGGAUAUCAAUGAGGAUCACCCUGAGAAGGACGUGAGGACAUGAGGAUCACCCAUGUGGAUCACCCAUGUCAU”, the “apparent Kd” value reads like this: under setting [1], 173 nM; under setting [2], 142 nM.

Consider “AGGCGGGCAGGAUAUGCGUACUGACGGGAAAACUGAAUGGUACAUGAGGAUCACCCAUGUAGAAGGGCUUUGAA”, for which the “apparent Kd” value under setting [1] is 50.1 nM and the “apparent Kd” value under setting [2] stood at 38.3 nM.

Take “AAUUAUUAUUGAGGAUAUCGUAUUGAAACAAUACGAGAAGGCGGGAUAAACAUGAGGAUCACCCAUGUGAGCCUGAUGCUUGUG”: the “apparent Kd” value came to 18.1 nM under setting [1] and 16.5 nM under setting [2].

As to “UUAAUGUGAGGAUAUCAGGUGUGCUAGCGUACUGGUACAUCUGAGAAGGCACAUGAGGAUCACCCAUGUUCCAG”, the “apparent Kd” value was 32.8 nM under setting [1] and 100 nM under setting [2].

On to “GCGUAGUUCUAGAAGGUGCUAGCGAUAAGCUAGCAAGGAUAUAGACAUGAGGAUCACCCAUGUCUUUGUGACAUCGACAUACGC”, for which the “apparent Kd” value amounted to 5.62 nM under setting [1] and 7.03 nM under setting [2].

With “CCCGUCAUCGAGAAGGCCUCAACAUGAGGAUCACCCAUGUUGUAAUAUGGGAGGAUAUCGAUGAUACAGCUACGUUUCGUACCC”, the “apparent Kd” value under setting [3] came to 17.1 nM and the “apparent Kd” value under setting [4] worked out at 5.8 nM.

As for “GCUCUGUCAGGAUAUCAGGCUGACGGAACUUGGCUGUUAGAUGAGAAGGGACAUGAGGAUCACCCAUGUAAAAU”, the “apparent Kd” value reads like this: under setting [1], 33.8 nM; under setting [2], 34.8 nM.

“AUCAGCUUGUCAGGAUAUGCGUGUCAACGAAAGUUGACAAUCUUAAUAACAUGAGGAUCACCCAUGUAGAAGGGACGAGCUGAU”: the “apparent Kd” value under setting [1] worked out at 17.1 nM and the “apparent Kd” value under setting [2] came to 17.9 nM.

As to “GUCUUCAUGACAUGAGGAUCACCCAUGUGUUAUAUUUUUACUAAGGAUAUAUUUUUAAUGUUGAGAUAGAAGGUAGUUUCGGUC”, the “apparent Kd” value was determined as 101 nM under setting [1] and 121 nM under setting [2].

Consider “AACAGUGCAAUAAUAAUAAGAUCUACAUGAGGAUCACCCAUGUAGGAUAUCGUCAGGAAUACUGACGAGAAGGACAUAGCACUG”, for which the “apparent Kd” value under setting [1] turned out to be 13.9 nM and the “apparent Kd” value under setting [2] turned out to be 15.6 nM.

On to “CGCUGUUGCGCAGGAUAUGCAUUGGAUUACAAUGCAGAAGGGCGAUUACAUGAGGAUCACCCAUGUGUAGACAGUGAAGAAGAG”, for which the “apparent Kd” value reads like this: under setting [3], 300 nM; under setting [4], 37.2 nM.

“UUGUUACAUGAGGAUCACCCAUGUGAGGAUAUGGCCCGCCCGGCGUGUGCUGGUUUUGUCAGAAGGCGCGUGGG”: the “apparent Kd” value runs as follows: under setting [1], 61.6 nM; under setting [2], 170 nM.

“UUAGUGGUAGGAUAUCACCCAGGUUACAUGAGGAUCACCCAUGUGACUCAGCAGGCCAAGUGAGAAGGGCUGCUCC”: the “apparent Kd” value runs as follows: under setting [1], 22.3 nM; under setting [2], 20 nM.

As to “UCACGGGAUUGAGGAUAUAUAUUAAUUUUUACAAUAGAAGGCAAAUUGUUAGAUUAUUCACUAUACAUGAGGAUCACCCAUGUU”, the “apparent Kd” value is, setting by setting: under setting [1], 23.6 nM; under setting [2], 21.7 nM.

As to “GUUUAGUGAGGAUAUGUGGCUUCGAUCGAGCGCGGUCUGCUACAGAAGGCACAUGAGGAUCACCCAUGUUUCUC”, the “apparent Kd” value under setting [1] was found to be 118 nM and the “apparent Kd” value under setting [2] was 424 nM.
